The text below walks through data of ChEMBL document CHEMBL1177648, “Synthesis and anti breast cancer activity of biphenyl based chalcones” (Bioorg Med Chem, 2010).

Calls of active or inactive are those of the source. The calls are words filed in the database; no cut-off is given here.

For assay [1], the system named is MDA-MB-231. Description: Cell cycle arrest in human MDA-MB-231 cells assessed as reduction in bcl2 mRNA expression at 5 uM after 24 hrs by RT-PCR. The assay is classed as functional, cell-based. The gist of the method: (§1)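 MDA-MB231 cells (1 × 10⁶) grown overnight in six-well plates, treated at 5 µM. Total RNA isolated with Trizol, 1 µg digested with DNase I, then reverse transcribed. Relative mRNA levels of cyclin A1, bax, bcl-2, p21 and p53 measured by real-time PCR against untreated control.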

The next assay relates to MCF7. Description: Cytotoxicity against human MCF7 cells after 24 hrs by MTT assay. The assay is classed as functional, cell-based. The note with it: Homo sapiens, MCF7, 24 h; read-out: IC50. In outline: (§2)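 Cells seeded at 1 × 10⁴/well in DMEM with 10% FBS and held 24 h at 37 °C in CO₂. Compounds diluted in culture medium and incubated 24 h. Medium removed, MTT (5 mg/ml) added for 4 h, formazan dissolved in DMSO, absorbance read at 540 nm. Viability given as percent of untreated cells.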
(In general: Tetrazolium dyes change colour on reduction, which living cells bring about.)

Assay [2] concerns MDA-MB-231. Description: Cell cycle arrest in human MDA-MB-231 cells assessed as increase in bax mRNA expression at 5 uM after 24 hrs by RT-PCR. The format is functional, cell-based. The gist of the method:
as §1

Assay [3] relates to MDA-MB-231. Briefly: Cell cycle arrest in human MDA-MB-231 cells assessed as increase in p53 mRNA expression at 5 uM after 24 hrs by RT-PCR. The assay is classed as functional, cell-based. In outline: as §1
For the next assay, the system named is HeLa. Briefly: Cytotoxicity against human HeLa cells after 24 hrs by MTT assay. The format is functional, cell-based. The gist of the method: as §2
The test system of assay [4] is MDA-MB-231. Description: Cell cycle arrest in human MDA-MB-231 cells assessed as decrease in S phase at 5 uM after 24 hrs annexin-V FITC and PI staining by flow cytometry. The format is functional, cell-based. In general terms: A flow cytometer gives signals particle by particle.
In assay [5] the test system is MDA-MB-231. Description: Induction of apoptosis in human MDA-MB-231 cells assessed as reduction in membrane potential at 5 uM after 24 hrs by flow cytometry. The format is functional, cell-based. The gist of the method: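 MDA-MB-231 cells treated 24 h at 5 µM, collected by trypsinization and washed with PBS. Cells loaded with JC-1 for 15 min at 37 °C, rinsed three times in phenol-red-free high-glucose DMEM and resuspended in prewarmed medium. Membrane potential taken as the red/green (590/530 nm) fluorescence ratio.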

Assay [6] has as its system MDA-MB-231. Description: Cell cycle arrest in human MDA-MB-231 cells assessed as reduction in cyclin A1 mRNA expression at 5 uM after 24 hrs by RT-PCR. The assay is classed as functional, cell-based. In outline:
as §1

For assay [7], the system named is MDA-MB-231. Briefly: Induction of apoptosis in human MDA-MB-231 cells assessed as increase in caspase level at 5 uM after 24 hrs. The format is functional, cell-based. The gist of the method: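 MDA-MB231 cells kept serum-deprived for 4 h, then treated 24 h at 5 µM. Cells incubated with caspase substrate DEVD-rhodamine-110 in a homogeneous caspase assay. Fluorescence of released rhodamine-110 measured at […].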

In a further assay the test system is HEK293. Description: Cytotoxicity against HEK293 cells after 24 hrs by MTT assay. The format is cell-based, Homo sapiens. The settings on record: Homo sapiens, HEK293, 24 h; read-out: IC50. In outline:
as §2

In assay [8] the test system is MDA-MB-231. Description: Induction of apoptosis in human MDA-MB-231 cells assessed as early apoptotic cells at 5 uM after 24 hrs annexin-V FITC and PI staining by flow cytometry. The format is functional, cell-based. The gist of the method: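 MDA-MB231 cells (1 × 10⁶) grown overnight in six-well plates, then given 5 µM final compound or vehicle (0.001% DMSO) for 24 h. Floating and adherent cells harvested by trypsinization and washed with PBS. 1 × 10⁵ cells stained with Annexin V-FITC and propidium iodide and analysed by flow cytometry with 488 nm excitation; Annexin V-FITC read at 535 nm emission.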

Assay [9] concerns MDA-MB-231. Briefly: Cell cycle arest in human MDA-MB-231 cells assessed as increase in sub G1 phase at 5 uM after 24 hrs annexin-V FITC and PI staining by flow cytometry. The assay is classed as functional, cell-based.
Assay [10] has as its system MDA-MB-231. Description: Cytotoxicity against human MDA-MB-231 cells after 24 hrs by MTT assay. The format is functional, cell-based. The note with it: Homo sapiens, MDA-MB-231, 24 h; read-out: IC50. The gist of the method:
as §2

Assay [11] deals with MDA-MB-231. Description: Cell cycle arest in human MDA-MB-231 cells assessed as increase in p21 mRNA expression at 5 uM after 24 hrs by RT-PCR. The assay is classed as functional, cell-based. In outline: as §1

One may read the IC50 as the concentration at which inhibition is half-maximal. As to `Cc1cc(O)c(C(=O)/C=C/c2cccc(Cl)c2)c(-c2ccccc2)c1C(=O)/C=C/c1cccc(Cl)c1`, the outcome in the assay on MDA-MB-231 [1], with MDA-MB-231 [2], in the assay on MDA-MB-231 [3], with MDA-MB-231 [4], with MDA-MB-231 [5] and in the assay with MDA-MB-231 [6] was Active. The result with MDA-MB-231 [7], in the assay with MDA-MB-231 [8], in the assay with MDA-MB-231 [9] and with MDA-MB-231 [11] was Active. For the same compound, the 50% inhibitory concentration (IC50) with MCF7 is 20 µM; with HeLa (Homo sapiens, HeLa, 24 h, read-out: IC50), 22 µM; with HEK293, 15 µM; in the assay on MDA-MB-231 [10], 4.67 µM.

As for `Cc1cc(O)c(C(=O)/C=C/c2ccccc2)c(-c2ccc(Cl)cc2)c1C(=O)/C=C/c1ccccc1`, the outcome in the assay on MDA-MB-231 [1], in the assay on MDA-MB-231 [3], with MDA-MB-231 [4], with MDA-MB-231 [5], in the assay with MDA-MB-231 [6] and in the assay on MDA-MB-231 [7] was Active. The outcome with MDA-MB-231 [8], in the assay with MDA-MB-231 [9] and in the assay on MDA-MB-231 [11] was Active. In addition, the IC50 in the assay on MCF7 is 15 µM; with HeLa (hela) it was “Not Active”; in the assay on HEK293 it was 5 µM; in the assay with MDA-MB-231 [10], 4.4 µM.
